# TAAR1 antagonist: antagonists of human TAAR1; CHO RD-HGA16 TAAR1, Fluo-8 calcium fluorescence, antagonist; inhibition, % at 3 µM; actives 1.5% (n = 360,000); Q96RJ0;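 active means inhibition above a per-plate cutoff, the mean inhibition of test compounds on that plate plus 3 SD, cut at about 49% in these data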;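 further: 0% = DMSO plus EC80 beta-PEA response and 100% = DMSO alone without agonist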
#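 Assay system: RD-HGA16 CHO cells with stable hTAAR1 and Gα16 / Reagent: EC80 β-phenethylamine stimulus / Doses: 3 µM, single point / Timing: dye loading 75 min at 37 °C, then 30 min room temperature / Measured by: Fluo-8 intracellular calcium dye fluorescence, real-time kinetic reads / Controls: vehicle wells and EC80 agonist wells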
# TAAR1 ag: human TAAR1 agonism. Q96RJ0. CHO RD-HGA16 TAAR1, Fluo-8 calcium fluorescence; vehicle wells 0%, saturating PEA agonist 100%. AID 624467. activation, % at 3 µM. actives 0.99% (n = 360,000);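 active means activation above the mean activation of all test compounds in the run plus 3 SD, cut at about 38% in these data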
#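 Test system: RD-HGA16 (CHO) cells co-expressing Gα16 and hTAAR1 | Doses: Single dose, 3 µM | Schedule: 17-24 h seeding, 75 min 37 °C dye, 30 min RT | Evaluation: % activation from peak over basal fluorescence ratio, DMSO-to-PEA scaled | Technique: Kinetic Fluo-8 calcium fluorescence | Benchmarks: Low control DMSO, high control PEA (EC100)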
# CHO parental Ca: counter-screen for OX1R antagonists: effect in parental CHO cells; actives 0.63% (n = 330,000); inhibition, % at 5.6 µM; parental CHO-K1, ATP-induced calcium, Fluo-8 fluorescence; AID 463079;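 active means inhibition above that plate's mean sample inhibition plus 3 SD, cut at about 26% in these data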;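 further: 0% = ATP-challenged DMSO wells and 100% = DMSO wells without ATP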
#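 Measured by: calcium-sensitive Fluo-8 fluorescence / Test system: CHO parental line / Controls: ATP-challenged DMSO wells low, unchallenged DMSO wells high / Measure: % inhibition / Compound: single nominal dose of 5.6 µM per compound / Replicates: single well per compound, no replicates / Reagent: ATP as calcium-mobilizing challenge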
# NTR1 agonist: activates human neurotensin receptor 1. P30989. NTR1-U2OS beta-arrestin-GFP spot imaging, agonist mode. activation, % at 20 µM. actives 0.17% (n = 330,000). AID 493036;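 active means activation at or above 40% of the spot to cytoplasm intensity ratio, with at least 20 cells analyzed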;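 further: 0% = DMSO without peptide and 100% = 100 nM NTR1 peptide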
# Target sequence (P30989 whole entry, looked up): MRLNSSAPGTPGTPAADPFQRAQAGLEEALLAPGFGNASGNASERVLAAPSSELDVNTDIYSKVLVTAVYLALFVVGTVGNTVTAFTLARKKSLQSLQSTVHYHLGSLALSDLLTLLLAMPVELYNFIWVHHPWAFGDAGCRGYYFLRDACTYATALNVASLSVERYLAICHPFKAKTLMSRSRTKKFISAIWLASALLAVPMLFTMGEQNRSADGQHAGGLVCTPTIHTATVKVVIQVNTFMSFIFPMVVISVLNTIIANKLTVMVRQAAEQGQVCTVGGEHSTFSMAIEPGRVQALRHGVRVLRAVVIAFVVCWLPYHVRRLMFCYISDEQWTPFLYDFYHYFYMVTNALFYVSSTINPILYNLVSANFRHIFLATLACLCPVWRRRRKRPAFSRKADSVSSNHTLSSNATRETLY
# OX1R antag-1: blocks the human orexin 1 receptor | O43613 | CHO/OX1R cells, Fluo-8 calcium fluorescence, orexin A | inhibition, % at 5 µM | actives 0.43% (n = 330,000) | AID 434989;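 active means inhibition above its plate's threshold, mean inhibition of all tested compounds on the plate plus 3 SD, cut at about 37% in these data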;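 further: 0% = orexin A challenge wells and 100% = SB-334867-A antagonist wells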
# OX1R antag-2: OX1R (human) antagonism | O43613 | OX1R-expressing cells, FRET antagonist read-out | inhibition, % at 6.6 µM | actives 1.8% (n = 330,000); in the data active means inhibition mostly above about 38%, no sharp cut-off; inactive means mostly below about 40%;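 further: 0% = agonist challenge alone and 100% = reference antagonist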
# Starred values were filed as active, the others as inactive; nt = not tested or not shown. A selection: hits, their analogues and other compounds. The true share with any hit is near 4%.
SMILES,TAAR1 antagonist,TAAR1 ag,CHO parental Ca,NTR1 agonist,OX1R antag-1,OX1R antag-2
CCCCOc1ccc(Br)cc1CSC(=N)N,73*,103*,nt,nt,nt,nt
COc1ccc(CCn2c(=N)c(C(=O)NCc3ccco3)cc3c(=O)n4ccccc4nc32)cc1,17,3,2,4,-8,47*
Cc1ccc(N(CCCCN2C(=O)c3ccccc3C2=O)C(=O)c2cccs2)cc1,49*,8,-17,7,-24,10
COc1ccccc1N1CCCSC1=Nc1ccccc1,-2,3,nt,nt,nt,nt
CCOC(=O)c1c(CSc2ccccc2)n(C)c2cc(Br)c(OCC(O)CNC(CO)(CO)CO)cc12 (stereo not drawn),29,2,90*,nt,45,13
COc1cccc(CNC(=O)[C@H]2CCCN2C(=O)[C@H]2CCCN2)c1,-16,3,nt,nt,nt,nt
CC1Sc2ccc(S(=O)(=O)CCC(=O)NC3CCCC(C)C3C)cc2NC1=O (stereo not drawn),-4,5,-11,2,-10,10
COc1ccccc1NS(=O)(=O)c1ccc2oc(N)nc2c1,0,4,-4,2,-16,9
Nc1[nH]c(C(=O)c2ccccc2)c(-c2cccc(C(F)(F)F)c2)c1C(=O)c1c[nH]c2ccccc12,-1,3,nt,nt,nt,nt
COC(=O)[C@H](CC(C)C)NC(=O)Cn1cnc(C(=O)Nc2ccc(C)c(C)c2)n1,-13,1,-16,0,-12,5
CNC(=O)c1cc(S(=O)(=O)NCc2ccncc2)ccc1OC,-13,1,3,-2,-4,6
CC(OC(=O)c1ccc2c(c1)S(=O)(=O)c1ccccc1C2=O)C(N)=O (stereo not drawn),9,2,-5,-1,0,71*
CCCCOc1ccc(S(=O)(=O)N2CCCCC2)cc1,6,3,42*,2,-21,4
O=C(CCn1nc(-c2ccccc2)c2ccccc2c1=O)N1CCN(c2ccccc2)CC1,-4,8,-26,3,12,62*
Cc1cc(O)ccc1N1C(=O)c2cccc3cc([N+](=O)[O-])cc(c23)C1=O,-29,-1,-15,0,-26,59
O=[N+]([O-])c1ccc(Sc2nc3ccccc3o2)c([N+](=O)[O-])c1,16,6,15,13,8,37*
COc1cc(NC(=O)c2cc(-c3cccc(O)c3)on2)cc(OC)c1OC,42,10,-4,-1,-14,38*
Cc1ccccc1C(=O)N[C@@H](Cc1cccnc1)C(=O)N1CCC[C@H]1C(=O)NC1CCCC1,9,0,nt,nt,nt,nt
Cc1ccccc1NC1=C(Cl)C(=O)OC1OC(=O)c1ccccc1C (stereo not drawn),41,6,61*,4,3,25
COc1ccccc1Nc1nc(NCCO)nc(N)c1[N+](=O)[O-],9,21,-6,-1,-18,20
Cc1ccccc1NC(=O)c1cccc(N2C(=O)C3C4CC(C(Br)C4Br)C3C2=O)c1 (stereo not drawn),73*,41*,nt,-1,nt,nt
CCN(CC)c1ccc(/C=C/C(=O)c2ccc(Br)cc2)cc1,81*,138*,91*,nt,99*,15
Cc1ccn2c(C(=O)NNC(=O)Nc3ccc(Cl)cc3)c(C)nc2c1,-8,0,nt,-2,nt,nt
CC(C)C[C@@H](CSc1ccccc1)N1CCN(CC(C)C)CCC1=O,10,6,-23,-2,-30,18
CC(=O)c1sc(N/N=C\c2ccccc2O)nc1C,16,42*,5,3,-7,51*
SMILES,TAAR1 antagonist,TAAR1 ag,CHO parental Ca,NTR1 agonist,OX1R antag-1,OX1R antag-2
CCN1C(=O)N(C(C)=O)[C@H]2C[C@H](C(=O)N3CCCC3)[C@H](C)[C@H](c3ccccc3)C[C@H]21,-26,2,nt,nt,nt,nt
Cc1ccccc1OCCn1c(C)nc2ccccc21,32,4,35*,0,38,22
CC[C@H](C)[C@H](NC(=O)OCc1ccccc1)C(=O)OCC(=O)N1CCN(c2ccc(OC)cc2)CC1,2,2,nt,nt,nt,nt
Cc1c(C2(O)CCCCC2)[nH]c2cc(C(F)(F)F)ccc12,25,16,65*,9,91*,71*
O=C1CCCN1CCCNc1ncccc1[N+](=O)[O-],-10,-2,6,0,-8,43*
CNC(=O)CSc1ncnc2c1cnn2-c1ccccc1,-10,1,-2,0,-14,18
C[n+]1c(/C=C/c2ccc(O)cc2)ccc2ccccc21,-3,0,-2,0,-9,73*
O=C(NCc1nc2ccccc2[nH]1)C1=C[C@H](c2csc3ccccc23)C[C@H](OCc2ccc(CO)cc2)O1,49*,15,2,-1,7,12
CN(CC(=O)Nc1ccc(F)c(F)c1)S(=O)(=O)c1cccc2cccnc12,-5,6,-10,3,-5,35
COc1ccc2nc(N3CCC(O)CC3)c(C#N)cc2c1,9,13,-6,-3,-6,46
O=C(C1CCN(S(=O)(=O)c2ccccc2F)CC1)N1CCN(Cc2ccc3c(c2)OCO3)CC1,21,-1,-10,2,-11,0
COc1cc(C(=O)NCCNc2nc3ccc(C)cc3cc2C#N)cc(OC)c1OC,2,5,-25,1,-28,37
CCOc1ccc(NC(=O)Cn2sc3nc(C)cc(C)c3c2=O)cc1,nt,nt,46*,10,52*,5
CC(C)OC(=O)CSc1nnc(CNc2ccc(Cl)cc2)n1Cc1ccccc1,29,15,55*,3,53*,50
c1ccc(-c2csc(Nc3cccnc3)n2)nc1,19,8,0,-1,9,-1
C#CCNC(=O)C[C@H]1C[C@@]2(C(=O)OC)C(=C[C@H](COCc3ccccc3)O[C@@H]2C)N(CCC2=CCCCC2)C1=O,-5,-1,nt,nt,nt,nt
Cc1ccc(NC(=O)CSc2nc3nc(C)c(Br)cc3[nH]2)cc1F,-29,12,-17,5,-4,45*
O=C(NCc1ccco1)c1cc(S(=O)(=O)N2CCCC2)ccc1Cl,-26,0,-15,-1,-13,30
CC(C)(C)C(=O)O/N=C(\N)c1ccc([N+](=O)[O-])s1,3,17,-4,2,-2,19
COc1ccc(N2CCN(C(=O)Cc3csc(NC(=O)Nc4ccccc4OC)n3)CC2)cc1,50*,12,-17,2,-27,4
